# Screens as filed in PubChem BioAssay.
# Compounds with a hit are over-represented: about 1.7% of the library has one in this group of screens.
# Efflux pump inh: inhibitors of Candida efflux pumps in yeast, primary screen, S. cerevisiae, Nile Red, multiplex; S. cerevisiae Candida pump triplex; inhibition, % at 10 µM; 330,000 tested, 0.44% active; AID 485275, 2010;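 active = plate passing quality check with inhibition over a set limit, or well fluorescence over plate mean plus 4 SD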;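 note: Nile Red retained in pooled yeast measured as flow cytometry median fluorescence; 0% = buffer negative control and 100% = Enniatin B positive control; higher means more Nile Red kept so more efflux inhibition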
# Neddylation inh: inhibitors of cullin neddylation, primary screen, biochemical, TR-FRET, uHTS, NAE and Ubc12; NEDD8-conjugating enzyme Ubc12 (Homo sapiens) + NEDD8-activating enzyme E1 regulatory …; inhibition, % at 25 µM; 360,000 tested, 0.58% active; AID 651699, 2012; in the data active = inhibition above about 36%
# DSG3 Ab inh: inhibitors of pemphigus antibody binding to DSG3, primary screen, biochemical, bead-based, flow cytometry, scFv-GFP; DSG3-coupled beads, scFv-anti-DSG3-GFP binding; hits give low values; binding (percent of control), % at 10 µM; 310,000 tested, 0.48% active; AID 588358, 2011;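 active = binding more than 3 SD below its plate's average and above zero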;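 note: hits lower antibody fragment binding to DSG3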
# Arr AP2 block: inhibitors of beta-arrestin/AP2 binding, primary screen, biochemical, GPCR trafficking, flow cytometry; beta-arrestin 1 C-terminal peptide binding to AP2 beta2-adaptin appendage (human); inhibition, % at 10 µM; FITC-arrestin peptide / GST-AP2 beads; AP2 beta2 appendage carries R879A mutation; 340,000 tested, 0.31% active;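 active = inhibition above a set limit, near 3 SD of compounds lacking own fluorescence, cut at about 54% in these data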;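 note: plate controls were DMSO wells for no effect and 5 µM unlabelled arrestin peptide for full effect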
#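 Measured by: flow cytometry, FL1 (488/535 nm); Material: AP2 appendage R879A on GSH beads; Evaluation: percent response; Timing: pre-incubation 12 min, peptide binding 1 h, room temperature; Also added: 50 nM FITC-arrestin peptide; Medium: PBS with 0.05% Tween 20 and 0.1% BSA.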
# Cmpd fluor yeast: counter-screen for efflux pump inhibitors: compound fluorescence; shares compounds with Efflux pump inh; S. cerevisiae AD/pABC3, flow cytometry; AID 588517; fluorescence ratio to DMSO, % at 10 µM; 1,700 tested, 4% active;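 active = fluorescence ratio to DMSO above its plate's cutoff, the plate mean ratio plus 5 SD, cut at about 210% in these data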;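 note: unstained yeast with no Nile Red so the signal is compound autofluorescence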
# Mdr1 pump inh: inhibitors of Candida albicans Mdr1 efflux, confirmation, flow cytometry, singleplex, Cherry Pick1 set. shares compounds with Efflux pump inh. inhibition, % at 10 µM. 1,700 tested, 1% active. S. cerevisiae AD/CaMDR1, Nile Red efflux; in the data active = inhibition above about 26%;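 note: 0% = DMSO vehicle and 100% = reference inhibitor; higher means more Nile Red retained so more efflux inhibition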
# CaCdr2 efflux inh: inhibitors of Candida albicans Cdr2 efflux pump, confirmation, S. cerevisiae AD/CaCDR2, flow cytometry, cherry pick 1, singleplex | Nile Red retention ratio vs DMSO, % at 10 µM | Nile Red retention | 1,700 tested, 4% active | shares compounds with Efflux pump inh | AID 588520, 2011; in the data active = Nile Red retention ratio vs DMSO above about 190%;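 note: higher ratio means more blocking of Cdr2 efflux of the dye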
# CaCdr1 efflux inh: inhibitors of Candida albicans Cdr1 efflux pump, confirmation, S. cerevisiae AD/CaCDR1, flow cytometry, cherry pick 1, singleplex; shares compounds with Efflux pump inh; Nile Red efflux; inhibition, % at 10 µM; 1,700 tested, 1% active;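 active = inhibition above the screen-wide mean plus twice its standard deviation, cut at about 32% in these data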
# Arr AP2 CP1: inhibitors of arrestin peptide binding to AP2, confirmation, biochemical, cherry pick 1, flow cytometry beads | shares compounds with Arr AP2 block | GST-AP2 beads, FITC arrestin peptide binding; GST-fused beta2-adaptin appendage, R879A mutant | inhibition, % at 10 µM | 1,300 tested, 2% active | AID 504908, 2011;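 active = inhibition above a set limit, roughly 3 SD of non-fluorescent compound noise, cut at about 38% in these data; inactive = inhibition at or below that limit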;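 note: loss of bead fluorescence from 50 nM FITC arrestin peptide bound to appendage; 0% = negative control wells and 100% = excess unlabelled arrestin peptide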
# Target sequence (P63010 whole entry, looked up, the tested form may be a part, one chain of several): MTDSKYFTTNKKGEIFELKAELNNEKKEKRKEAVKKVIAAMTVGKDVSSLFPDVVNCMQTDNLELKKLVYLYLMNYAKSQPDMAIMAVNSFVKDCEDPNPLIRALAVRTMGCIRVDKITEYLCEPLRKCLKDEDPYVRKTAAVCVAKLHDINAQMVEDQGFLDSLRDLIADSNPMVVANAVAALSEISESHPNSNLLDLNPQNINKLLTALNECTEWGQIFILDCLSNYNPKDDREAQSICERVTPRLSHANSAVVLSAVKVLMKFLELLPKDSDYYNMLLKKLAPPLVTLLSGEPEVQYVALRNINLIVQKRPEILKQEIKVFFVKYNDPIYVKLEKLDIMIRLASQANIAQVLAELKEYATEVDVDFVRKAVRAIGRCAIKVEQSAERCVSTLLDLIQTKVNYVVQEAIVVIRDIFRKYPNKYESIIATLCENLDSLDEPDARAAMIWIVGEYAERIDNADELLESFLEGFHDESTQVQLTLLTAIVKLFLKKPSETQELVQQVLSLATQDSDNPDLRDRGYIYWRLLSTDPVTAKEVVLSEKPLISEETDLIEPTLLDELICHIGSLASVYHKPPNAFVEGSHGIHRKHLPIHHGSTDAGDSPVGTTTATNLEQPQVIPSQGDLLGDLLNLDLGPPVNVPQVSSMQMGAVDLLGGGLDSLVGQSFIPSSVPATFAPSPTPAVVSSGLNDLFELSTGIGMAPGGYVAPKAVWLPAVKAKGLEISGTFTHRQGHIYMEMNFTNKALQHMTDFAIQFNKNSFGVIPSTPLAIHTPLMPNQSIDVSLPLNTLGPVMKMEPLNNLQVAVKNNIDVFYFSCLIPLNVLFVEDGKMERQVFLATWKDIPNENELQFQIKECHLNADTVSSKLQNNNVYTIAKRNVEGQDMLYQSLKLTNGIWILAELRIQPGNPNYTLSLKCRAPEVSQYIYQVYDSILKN
# GST GSH counter: GST-fluorescein capture on glutathione beads, confirmation, artefact control for arrestin-AP2 inhibitor project, biochemical, cherry pick 1, flow cytometry; GST-fluorescein binding to GSH beads, fluorescence, counter-screen; 1,300 tested, 2% active; inhibition, % at 10 µM; shares compounds with Arr AP2 block;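 active = inhibition above 50%, about 3 SD of the inhibition seen with non-fluorescent compounds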;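 note: fluorescein maleimide labelled GST captured on 4 micron glutathione beads; higher means more loss of bead fluorescence from quenching or blocked binding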
# Neddyl inh conf: blockade of NEDD8 conjugation to cullin – biochemical, TR-FRET, single concentration, confirmation; shares compounds with Neddylation inh; TR-FRET cullin neddylation biochemical assay; calls only at 25 µM; 1,800 tested, 13% active; in the data active = inhibition above about 40%;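 note: neddylation substrate is the cullin 1 ring ligase complex with SKP2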
# The depositor's hits bear a star; i = inactive; . = not tested or not shown; + = active, no number.
SMILES,Efflux pump inh,Neddylation inh,DSG3 Ab inh,Arr AP2 block,Cmpd fluor yeast,Mdr1 pump inh,CaCdr2 efflux inh,CaCdr1 efflux inh,others
Cc1cccc(C2=NCC(=O)N(CC(=O)NCc3ccco3)c3sc4c(c32)CCCC4)c1,0.1,-2.5,101.3,-10.9,.,.,.,.,
O=C1NC(=O)C(=Cc2cc3c(cc2[N+](=O)[O-])OCO3)C(=O)N1,-0.1,9.4,.,9.8,.,.,.,.,
Cc1ccc2c(c1)N(C(=O)CCC(=O)N1CCC3(CC1)OCCO3)CC(C)O2 (stereo not given),-0.1,5.0,111.7,8.2,.,.,.,.,
CC[N+]12CCC(CC1)C(C(O)(c1ccccc1)c1ccccc1)C2 (stereo not given),0.1,-2.7,100.7,0.3,.,.,.,.,
C[N+]12CCC(CC1)C(C(O)(c1cccc(Cl)c1)c1cccc(Cl)c1)C2 (stereo not given),0.1,-14.9,82.2*,-8.4,.,.,.,.,
Cc1cc(C(=O)OC(C)C(=O)Nc2ccccc2)c(C)n1C1CC1 (stereo not given),.,4.7,98.1,.,.,.,.,.,
CC(CCN1CC1)=NNC(=O)Nc1cccc2ccccc12,.,47.8*,.,-7.2,.,.,.,.,Neddyl inh conf=i
COc1ccccc1-n1c(CNCC2CCCO2)nc2ccccc2c1=O (stereo not given),-0.2,5.0,108.6,59.8*,.,.,.,.,Arr AP2 CP1=-1.2;GST GSH counter=-7.2
CCOc1ccc2[nH]c(=O)c(CN(CCO)C3(c4nnnn4C4CCCCC4)CCCCC3)cc2c1,0.0,38.9*,100.1,-1.1,.,.,.,.,Neddyl inh conf=i
CCOC(=O)C1CCN(C(C)C(=O)c2c(C)[nH]c3cc(C)ccc23)CC1 (stereo not given),-0.1,0.3,.,-2.6,.,.,.,.,
CCOC(=O)C1(CCOc2ccccc2)CCN(Cc2ccc(C)s2)CC1,0.0,7.5,99.1,57.0*,.,.,.,.,Arr AP2 CP1=10.1;GST GSH counter=-4.5
CC1(C)Cc2c(sc3c2C(=O)NC(c2cccnc2)N3)CO1 (stereo not given),0.0,43.0*,102.1,1.6,.,.,.,.,Neddyl inh conf=i
CC12CCC3C(CCC4(O)CC(O)CCC34C=O)C1(O)CCC2C1=CC(=O)OC1 (stereo not given),.,-4.2,93.9,1.1,.,.,.,.,
O=C1NC(c2cccnc2)Nc2sc3c(c21)CCCC3 (stereo not given),-0.1,40.6*,104.8,4.3,.,.,.,.,Neddyl inh conf=i
CCOP(=S)(OCC)SCSP(=S)(OCC)OCC,.,-0.5,93.0,19.9,.,.,.,.,
CCN(CC)c1ccc(/C=C2\C(=O)NC(=O)N(Cc3ccco3)C2=O)cc1,0.5*,-0.4,164.8,-8.9,82.2,0.3,101.7,-0.2,
c1ccc2c(c1)cc1ccc3cccc4ccc2c1c34,.,.,87.6,57.2*,.,.,.,.,Arr AP2 CP1=11.3;GST GSH counter=-0.7
CCOC(=O)C1(CCc2ccccc2)CCN(Cc2ccc3c(c2)OCCO3)CC1,-0.2,5.6,104.5,4.3,.,.,.,.,
O=C1NC(=O)C(=C/C=C/c2coc3ccc(Br)cc3c2=O)C(=O)N1,3.5*,.,.,.,.,.,.,.,
O=C(CCN1CCCCC1)Nc1ccc(Br)cc1C(=O)c1ccccc1,1.4*,-119.2,93.6,-18.3,102.2,-0.1,112.4,0.0,
O=C(c1ccccc1)C(Cc1ccccc1)N1CCOCC1 (stereo not given),.,-2.4,.,5.0,.,.,.,.,
Cc1nc2ccccc2c(=O)n1-c1ccc(Br)cn1,0.1,-2.2,90.8,37.6,.,.,.,.,
COc1ccc2c(c1)/C(=C/c1cnc[nH]1)C(=O)N2,0.8*,-22.5,98.4,2.5,105.7,0.1,93.2,0.0,
Cc1nc2ccccc2c(=O)n1/N=C/c1cc(Br)cc(Br)c1O,-0.2,72.0*,111.0,-4.8,.,.,.,.,
COC(=O)C1=C(c2cccc(C#N)c2)C[C@@H]2CC[C@H]1N2C(=O)NCC1CC1,2.5*,-19.5,90.6,1.9,100.0,-0.1,104.2,-0.1,
SMILES,Efflux pump inh,Neddylation inh,DSG3 Ab inh,Arr AP2 block,Cmpd fluor yeast,Mdr1 pump inh,CaCdr2 efflux inh,CaCdr1 efflux inh,others
COc1cc(C2(C#N)CCN(C)CC2)cc(OC)c1OC,.,-5.0,98.5,12.1,.,.,.,.,
c1ccc2c(c1)[nH]c1cnccc12,0.0,.,115.9,0.1,.,.,.,.,
C[n+]1c(-c2ccccc2)c2cc(N)ccc2c2ccc(N)cc21,8.5*,-89.0,79.7,27.5,.,.,.,.,
CN(C)c1ccc(C=C2C(=O)NC(=S)NC2=O)cc1[N+](=O)[O-],-0.1,-38.3,99.0,63.7*,.,.,.,.,Arr AP2 CP1=16.9;GST GSH counter=6.5
Cn1c[n+](C)cc1C(O)c1ccccc1 (stereo not given),0.1,-8.9,109.2,-0.8,.,.,.,.,
[N-]=[N+]=NC1C[C@H](n2ccc(=O)[nH]c2=O)O[C@@H]1CO (stereo not given in full),-0.1,-1.3,100.7,-5.3,.,.,.,.,
N#CCCn1cc(C(=O)O)c(-c2cccc([N+](=O)[O-])c2)n1,-0.2,-16.0,112.5,2.0,.,.,.,.,
CCN(CC)C(=O)c1ccc(NC(=O)COc2ccc([N+](=O)[O-])cc2Cl)cc1,18.9*,-18.1,107.2,19.1,116.4,0.3,118.7,0.2,
COC(=O)C1=C(c2cccc(C#N)c2)C[C@@H]2CC[C@H]1N2C(=O)NCc1cccc2ccccc12,0.0,-24.5,97.7,-5.2,.,.,.,.,
CCc1ccc2c(CN3CC=C(c4ccccc4)CC3)cc(=O)oc2c1,10.2*,-1.1,105.4,4.7,107.2,-0.1,100.7,-0.1,
